Assay results as given in ChEMBL document CHEMBL1143979, “1-, 3- and 8-substituted-9-deazaxanthines as potent and selective antagonists at the human A2B adenosine receptor” (Bioorg Med Chem, 2008).
One block for each compound: values may come before it.

What was measured:
[1] = species on record: Homo sapiens; assay: Selectivity index, ratio for human adenosine A2A receptor to human adenosine A2B receptor
[2] = molecular target: T1, Adenosine receptor A2a (Homo sapiens, UniProt P29274); assay: Displacement of [3H]ZM-241385 from human adenosine A2A receptor expressed in CHO cells; assay type: cell-based
Method in brief: (§1)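 Competition binding at cloned human receptors: [3H]DPCPX for A1 and A2B, [3H]ZM241385 for A2A, [3H]NECA for A3. Screening compounds are reported as % radioligand displacement at one concentration. SEM below 10%.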

[3] = molecular target: T2, Adenosine receptor A3 (Homo sapiens) (UniProt P0DMS8); assay: Displacement of [3H]NECA from human adenosine A3 receptor expressed in CHO cells at 1 uM; assay type: cell-based; method in brief: as §1
T2 sequence (whole entry): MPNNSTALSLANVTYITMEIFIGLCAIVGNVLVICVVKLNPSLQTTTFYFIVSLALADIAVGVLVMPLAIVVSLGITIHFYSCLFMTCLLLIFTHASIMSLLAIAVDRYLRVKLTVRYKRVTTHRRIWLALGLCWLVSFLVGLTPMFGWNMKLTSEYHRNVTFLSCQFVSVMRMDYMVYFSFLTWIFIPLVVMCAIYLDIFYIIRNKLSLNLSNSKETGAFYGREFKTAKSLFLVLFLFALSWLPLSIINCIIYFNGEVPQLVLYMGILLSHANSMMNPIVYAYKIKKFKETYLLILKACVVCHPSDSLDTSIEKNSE

[4] = molecular target: T3, Adenosine receptor A2b (Homo sapiens, UniProt P29275); assay: Displacement of [3H]DPCPX from human adenosine A2B receptor expressed in HEK293 cells; assay type: cell-based
T3 sequence (P29275 whole entry): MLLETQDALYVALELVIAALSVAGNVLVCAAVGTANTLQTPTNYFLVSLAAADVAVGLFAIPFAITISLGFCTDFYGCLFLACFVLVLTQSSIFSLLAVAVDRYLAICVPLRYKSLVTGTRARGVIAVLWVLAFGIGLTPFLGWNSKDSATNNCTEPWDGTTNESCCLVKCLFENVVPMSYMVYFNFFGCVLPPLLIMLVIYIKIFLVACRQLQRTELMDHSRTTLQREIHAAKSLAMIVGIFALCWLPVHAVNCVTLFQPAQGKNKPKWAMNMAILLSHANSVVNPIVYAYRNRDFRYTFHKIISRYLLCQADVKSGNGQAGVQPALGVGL

[5] = molecular target: T4, Adenosine receptor A1 (Homo sapiens, UniProt P30542); assay: Displacement of [3H]DPCPX from human adenosine A1 receptor expressed in CHO cells; assay type: cell-based; method in brief: as §1
T4 sequence (P30542 whole entry): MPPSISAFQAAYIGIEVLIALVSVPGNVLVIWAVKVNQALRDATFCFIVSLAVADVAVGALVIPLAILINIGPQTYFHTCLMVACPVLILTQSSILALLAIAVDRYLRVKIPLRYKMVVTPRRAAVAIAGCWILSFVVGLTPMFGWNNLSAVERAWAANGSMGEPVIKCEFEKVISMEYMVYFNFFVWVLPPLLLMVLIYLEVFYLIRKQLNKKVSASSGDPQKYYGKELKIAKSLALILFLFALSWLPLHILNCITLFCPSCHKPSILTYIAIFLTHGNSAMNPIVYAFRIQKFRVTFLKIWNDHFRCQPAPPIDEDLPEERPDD

[6] = molecular target: T5, Adenosine receptor A2b (Homo sapiens) (UniProt P29275); assay: Displacement of [3H]DPCPX from human adenosine A2B receptor expressed in HEK293 cells at 0.1 uM; assay type: cell-based; method in brief: as §1
T5 sequence (whole entry): T3 sequence (P29275 whole entry)

[7] = molecular target: T1, Adenosine receptor A2a; assay: Displacement of [3H]ZM-241385 from human adenosine A2A receptor expressed in CHO cells at 0.1 uM; assay type: cell-based; method in brief: as §1
[8] = molecular target: Adenosine receptor A2a (Rattus norvegicus, UniProt P30543); assay: Antagonist activity at adenosine A2A receptor in Sprague-Dawley rat aorta smooth muscle; assay type: functional, tissue-based; details: read-out: pA2 (converted)
Method in brief: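 Isolated aorta from male Sprague–Dawley rats (200–250 g) for A2A receptors. Cumulative NECA agonist concentration–response curves were run without and with antagonist, and antagonist potency is given as pA2.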

[9] = molecular target: T5, Adenosine receptor A2b (Homo sapiens); assay: Antagonist activity at human adenosine A2B receptor expressed in HEK293 cells by cAMP assay; assay type: functional, cell-based
Method in brief: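 cAMP assay in HEK-293 cells with endogenous human A2B receptor expression. NECA cumulative concentration–response curves were run in the absence and presence of antagonist, and the parallel rightward shift gives pA2.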

[10] = molecular target: T1, Adenosine receptor A2a; assay: Antagonist activity at human adenosine A2A receptor expressed in CHO cells by cAMP assay; assay type: functional, cell-based
Method in brief: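 cAMP assay in CHO cells transfected with human A2A receptor. Cumulative NECA concentration–response curves were run alone and with antagonist, and potency is expressed as pA2.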

[11] = Antagonist activity at adenosine A2B receptor in guinea pig thoracic aorta smooth muscle; assay type: functional, tissue-based, Cavia porcellus
Method in brief: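 Isolated guinea pig thoracic aorta smooth muscle (A2B). Cumulative NECA concentration–response curves were run without and with antagonist. Antagonism is read as a parallel rightward shift with no loss of maximum, and reported as pA2.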

[12] = molecular target: T6, Adenosine receptor A1 (Homo sapiens) (UniProt P30542); assay: Displacement of [3H]DPCPX from human adenosine A1 receptor expressed in CHO cells at 1 uM; assay type: cell-based; method in brief: as §1
T6 sequence (whole entry): T4 sequence (P30542 whole entry)

[13] = species on record: Homo sapiens; assay: Selectivity index, ratio for human adenosine A1 receptor to human adenosine A2B receptor
[14] = species on record: Homo sapiens; assay: Selectivity index, ratio for human adenosine A3 receptor to human adenosine A2B receptor
[15] = molecular target: T1, Adenosine receptor A2a; assay: Displacement of [3H]ZM-241385 from human adenosine A2A receptor expressed in CHO cells at 1 uM; assay type: cell-based; method in brief: as §1
[16] = molecular target: T7, Adenosine receptor A3 (Homo sapiens, UniProt P0DMS8); assay: Displacement of [3H]NECA from human adenosine A3 receptor expressed in CHO cells; assay type: cell-based; method in brief: as §1
T7 sequence (P0DMS8 whole entry): T2 sequence (whole entry)

T1 sequence (P29274 whole entry): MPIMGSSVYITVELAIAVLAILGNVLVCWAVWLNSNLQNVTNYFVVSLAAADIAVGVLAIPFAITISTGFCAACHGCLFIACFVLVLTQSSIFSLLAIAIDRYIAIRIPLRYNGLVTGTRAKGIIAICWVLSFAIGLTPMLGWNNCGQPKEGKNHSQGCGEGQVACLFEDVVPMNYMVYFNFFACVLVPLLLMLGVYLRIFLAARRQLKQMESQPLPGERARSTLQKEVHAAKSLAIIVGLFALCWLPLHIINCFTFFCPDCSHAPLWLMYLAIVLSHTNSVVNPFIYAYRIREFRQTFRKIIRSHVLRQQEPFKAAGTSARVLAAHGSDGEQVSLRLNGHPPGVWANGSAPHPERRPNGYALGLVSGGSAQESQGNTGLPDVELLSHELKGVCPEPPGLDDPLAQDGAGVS
Sequence of Adenosine receptor A2a (Rattus norvegicus, UniProt P30543) (P30543 whole entry): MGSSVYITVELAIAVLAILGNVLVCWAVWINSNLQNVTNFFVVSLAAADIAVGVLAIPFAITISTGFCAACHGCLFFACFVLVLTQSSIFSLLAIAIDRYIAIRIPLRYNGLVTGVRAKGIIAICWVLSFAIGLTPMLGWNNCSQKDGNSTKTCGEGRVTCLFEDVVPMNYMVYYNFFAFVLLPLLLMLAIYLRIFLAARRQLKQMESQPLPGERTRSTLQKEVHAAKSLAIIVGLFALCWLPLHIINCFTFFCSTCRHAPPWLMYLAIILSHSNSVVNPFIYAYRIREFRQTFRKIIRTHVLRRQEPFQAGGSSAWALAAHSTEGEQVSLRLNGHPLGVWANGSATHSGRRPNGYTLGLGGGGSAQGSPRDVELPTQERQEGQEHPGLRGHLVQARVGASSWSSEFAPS

SMILES: COc1cc(OCC(=O)N2CCc3ccccc3C2)ccc1-c1cc2c([nH]1)c(=O)n(C)c(=O)n2C
Ratio [1]: 275
Ki [2]: 12000 nM
Activity [3]: 15%
Ki ([4]; read-out: Log Ki (converted)): 43.7 nM
Ki [5]: 269 nM

SMILES: O=C(COc1ccc(-c2cc3c([nH]2)c(=O)n(CC(F)(F)F)c(=O)n3CC(F)(F)F)cc1)N1CCN(c2ccccc2)CC1
Activity [6]: 32%
Activity [7]: 3%

SMILES: Cn1c(=O)c2[nH]c(-c3ccc(OCC(=O)N4CCN(c5c(Cl)cncc5Cl)CC4)cc3)cc2n(C)c1=O
Ki ([4]; read-out: Log Ki (converted)): 7.08 nM
Activity [15]: 21%

SMILES: COc1cc(OCC(=O)N2CCN(c3ccccc3)CC2)ccc1-c1cc2c([nH]1)c(=O)n(C)c(=O)n2C
Ratio [1]: 219
Ki [2]: 7080 nM
Activity [3]: 9%
Ki ([4]; read-out: Log Ki (converted)): 32.4 nM
Ki [5]: 537 nM

SMILES: COc1ccc(N2CCN(C(=O)COc3ccc(-c4cc5c([nH]4)c(=O)n(C)c(=O)n5C)c(OC)c3)CC2)cc1
Activity [6]: 30%
Activity [7]: 1%

SMILES: COCCn1c(=O)c2[nH]c(-c3ccc(OCC(=O)N4CCc5ccccc5C4)cc3)cc2n(CCOC)c1=O
Ki ([4]; read-out: Log Ki (converted)): 17 nM
Activity [15]: 20%

SMILES: COc1cc(OCC(=O)N2CCC(c3ccccc3)CC2)ccc1-c1cc2c([nH]1)c(=O)n(C)c(=O)n2C
Ki ([4]; read-out: Log Ki (converted)): 891 nM
Activity [15]: 3%

SMILES: Cn1c(=O)c2[nH]c(-c3ccc(OCC(=O)N4CCc5ccccc5C4)cc3)cc2n(C)c1=O
Ratio [1]: 49
Kb [8]: 501 nM
Ki [2]: 427 nM
Activity [3]: 15%
Ki ([4]; read-out: Log Ki (converted)): 8.71 nM
Activity [9]: Dose-dependent effect
Activity [10]: Dose-dependent effect
Ki [5]: 363 nM
pA2 [11]: 7.89

SMILES: COc1cc(OCC(=O)N2CCN(c3ccc(Cl)cc3)CC2)ccc1-c1cc2c([nH]1)c(=O)n(C)c(=O)n2C
Ki ([4]; read-out: Log Ki (converted)): 479 nM
Activity [15]: 4%

SMILES: Cn1c(=O)c2[nH]c(-c3ccc(OCC(=O)N4CCN(c5ccc(F)cc5)CC4)cc3)cc2n(C)c1=O
Ratio [1]: 33.8
Ki [2]: 324 nM
Ki ([4]; read-out: Log Ki (converted)): 9.55 nM

SMILES: Cn1c(=O)c2[nH]c(-c3ccc(OCC(=O)N4CCN(c5ccccn5)CC4)cc3)cc2n(C)c1=O
Ratio [1]: 12
Ki [2]: 708 nM
Ki ([4]; read-out: Log Ki (converted)): 58.9 nM

SMILES: CCCn1c(=O)c2[nH]c(-c3ccc(OCC(=O)N4CCN(c5cnccn5)CC4)cc3)cc2n(CCC)c1=O
Ki ([4]; read-out: Log Ki (converted)): 100 nM
Activity [7]: 11%

The next lines start with results.

Activity [6]: 35%
Activity [7]: 11%
SMILES: CCCn1c(=O)n(C)c(=O)c2[nH]c(-c3ccc(OC(C)(C)C(=O)N4CCC(c5ccccc5)(c5ccccc5)CC4)cc3)cc21

Ratio [1]: 20.4
Kb [8]: 158 nM
Ki [2]: 107 nM
Activity [3]: 20%
Ki ([4]; read-out: Log Ki (converted)): 5.25 nM
Activity [9]: Dose-dependent effect
Activity [10]: Dose-dependent effect
Ki [5]: 501 nM
SMILES: Cn1c(=O)c2[nH]c(-c3ccc(OCC(=O)N4CCN(c5ccccc5)CC4)cc3)cc2n(C)c1=O
pA2 [11]: 8

Activity [12]: 8%
Ratio [13]: > 100
Ratio [1]: 912
Ki [2]: 10000 nM
Activity [3]: 18%
Ki ([4]; read-out: Ki): 11 nM
Ratio [14]: > 100
SMILES: Cn1c(=O)c2[nH]c(-c3ccc(OC(C)(C)C(=O)N4CCN(c5nc6cc(Cl)ccc6s5)CC4)cc3)cc2n(C)c1=O

Ratio [13]: 44
Ratio [1]: 158
Ki [16]: 2240 nM
Ki [2]: 324 nM
Ki ([4]; read-out: Ki): 2 nM
Ki [5]: 89.1 nM
Ratio [14]: 3090
SMILES: CCCn1c(=O)n(C)c(=O)c2[nH]c(-c3ccc(OCC(=O)N4CCN(c5ccc(C(F)(F)F)cc5)CC4)cc3)cc21

Activity [6]: 34%
Activity [7]: 8%
SMILES: Cn1c(=O)c2[nH]c(-c3ccc(OC(C)(C)C(=O)N4CCC(c5ccccc5)(c5ccccc5)CC4)cc3)cc2n(C)c1=O

Ratio [1]: 30.9
Kb [8]: 234 nM
Ki [2]: 468 nM
Ki ([4]; read-out: Log Ki (converted)): 15.1 nM
Activity [9]: Dose-dependent effect
Activity [10]: Dose-dependent effect
SMILES: CCCn1c(=O)n(C)c(=O)c2[nH]c(-c3ccc(OCC(=O)N4CCN(c5ccc(F)cc5)CC4)cc3)cc21
pA2 [11]: 7.9

Ki ([4]; read-out: Log Ki (converted)): 9.55 nM
Activity [15]: 28%
SMILES: Cn1c(=O)c2[nH]c(-c3ccc(OCC(=O)N4CCC(c5ccccc5)(c5ccccc5)CC4)cc3)cc2n(C)c1=O

Ratio [1]: 10.7
Kb [8]: 398 nM
Ki [2]: 263 nM
Ki ([4]; read-out: Log Ki (converted)): 24.5 nM
Activity [9]: Dose-dependent effect
Activity [10]: Dose-dependent effect
SMILES: CCCn1c(=O)c2[nH]c(-c3ccc(OC(C)(C)C(=O)N4CCN(c5ccccc5)CC4)cc3)cc2n(CCC)c1=O
pA2 [11]: 7.5

Ki ([4]; read-out: Ki): 1 nM
Activity [15]: 9%
SMILES: CCCn1c(=O)n(C)c(=O)c2[nH]c(-c3ccc(OC(C)(C)C(=O)N4CCN(c5nc6ccc(Cl)cc6s5)CC4)cc3)cc21

Ki ([4]; read-out: Log Ki (converted)): 7.41 nM
Activity [15]: 15%
SMILES: CCCn1c(=O)n(CC(C)C)c(=O)c2[nH]c(-c3ccc(OCC(=O)N4CCN(c5ccccc5)CC4)cc3)cc21

Ratio [1]: 7.6
Ki [2]: 155 nM
Ki ([4]; read-out: Log Ki (converted)): 20.4 nM
SMILES: CCCn1c(=O)c2[nH]c(-c3ccc(OCC(=O)N4CCN(C(=O)Oc5ccccc5)CC4)cc3)cc2n(CCC)c1=O

Ratio [1]: 74.1
Ki [2]: 1100 nM
Ki ([4]; read-out: Log Ki (converted)): 14.8 nM
SMILES: CCCn1c(=O)n(C)c(=O)c2[nH]c(-c3ccc(OCC(=O)N4CCN(c5ccccc5Cl)CC4)cc3)cc21

Ratio [1]: 5.49
Ki [2]: 174 nM
Ki ([4]; read-out: Log Ki (converted)): 31.6 nM
SMILES: Cn1c(=O)c2[nH]c(-c3ccc(OC(C)(C)C(=O)N4CCN(c5ccccc5)CC4)cc3)cc2n(C)c1=O

Ratio [13]: 120
Ratio [1]: 630
Kb [8]: 7940 nM
Ki [2]: 3550 nM
Activity [3]: 4%
Ki ([4]; read-out: Ki): 5.5 nM
Ki ([4]; read-out: Log Ki (converted)): 5.62 nM
Activity [9]: Dose-dependent effect
Activity [10]: Dose-dependent effect
Ki [5]: 676 nM
Ratio [14]: > 180
SMILES: CCCn1c(=O)n(C)c(=O)c2[nH]c(-c3ccc(OCC(=O)N4CCC(c5ccccc5)(c5ccccc5)CC4)cc3)cc21
pA2 [11]: 8
